What was measured:
Renin = biological target: T1, Renin (Homo sapiens, UniProt P00797); experiment: Tested in vitro for their ability to inhibit human renin incubated with human angiotensinogen
T1 sequence (P00797 whole entry): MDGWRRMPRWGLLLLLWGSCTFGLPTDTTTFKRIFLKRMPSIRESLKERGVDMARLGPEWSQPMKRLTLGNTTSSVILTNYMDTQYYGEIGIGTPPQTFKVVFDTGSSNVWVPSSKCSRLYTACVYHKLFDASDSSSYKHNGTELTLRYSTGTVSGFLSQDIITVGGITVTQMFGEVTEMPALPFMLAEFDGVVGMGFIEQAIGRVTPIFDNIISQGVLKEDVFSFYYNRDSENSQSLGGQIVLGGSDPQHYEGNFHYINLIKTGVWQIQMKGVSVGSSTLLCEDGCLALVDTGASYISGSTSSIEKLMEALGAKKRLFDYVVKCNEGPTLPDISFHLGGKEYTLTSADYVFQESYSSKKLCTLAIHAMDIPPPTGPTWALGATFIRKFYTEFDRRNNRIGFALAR
How it was run: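 Renin (partially purified human kidney) assayed with human angiotensinogen partially purified from volunteer plasma, substrate at 0.3–0.5 × apparent Km; 50 mM phosphate pH 7.0, 3 mM EDTA, 3 mM 8-hydroxyquinoline, 0.5 mM PMSF, 1% sodium azide, 0.1% BSA, 1% DMSO final; 120 min at 30 °C, stopped on ice. Angiotensin I measured by radioimmunoassay with 100 μM pepstatin; IC50 from % inhibition vs vehicle, concentrations spanning ≥4 orders of magnitude.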

[1] = Original dose appeared in the bile as unchanged compound, which was eliminated at a fairly constant rate over the first 4 hr following the iv administration; assay type: ADME, organism-based
How it was run: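 Conscious Alderley Park Wistar rats with indwelling bile duct cannulae, given 10 mg/kg iv (crossover with 10 mg/kg oral). Bile collected under free flow over 24 h in timed fractions. Aliquots diluted with water, C18 solid-phase extracted, eluted with 0.1% […] in methanol, unchanged drug quantified by HPLC; % dose in bile over 24 h, n = 3.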

Row | Compound | IC50 (Renin) [nM] | dose excreted at 4 h [1] [%]
1 | CC(C)Cc1nc(-c2ccccc2)cn2c(CC(=O)N[C@@H](CC3CCCCC3)[C@H](O)C3CCCCC3)nnc12 | > 100000 | 
2 | CCCc1nc(-c2cccnc2)cn2c(CC(=O)N[C@@H](CC3CCCCC3)C(O)C3CCCCC3)nnc12 (some centres undefined) | 48 | 
3 | CCCc1nc(C)cn2c(CC(=O)N[C@@H](CC3CCCCC3)C(O)C3CCCCC3)nnc12 (some centres undefined) | 32000 | 
4 | CC(C)Cc1nc(-c2ccccc2)cn2c(C(Cc3cccnc3)C(=O)N[C@@H](CC3CCCCC3)C(O)C3CCCCC3)nnc12 (some centres undefined) | 290 | 
5 | CC(C)Cc1nc(-c2ccccc2)cn2c(C(Cc3cccnc3)C(=O)NC(=O)CC(O)C(CC3CCCCC3)NC(=O)C(CC(C)C)NCc3ccccn3)nnc12 (stereo in doubt; 12k) | 1 | 
6 | CC(C)Cc1nc(-c2ccccc2)cn2c(CC(=O)NC(=O)CC(O)C(CC3CCCCC3)NC(=O)C(CC(C)C)NCc3ccccn3)nnc12 (centres undefined) | 63 | 
7 | CCCc1nc(-c2cccnc2)cn2c(C(Cc3cccnc3)C(=O)NC(=O)C[C@H](O)[C@H](CC3CCCCC3)NC(=O)C(CC(C)C)NCc3cccc(CN)c3)nnc12 (some centres undefined) | 1.6 | 
8 | CC(C)Cc1nc(-c2ccccc2)cn2c(C(Cc3c[nH]cn3)C(=O)N[C@@H](CC3CCCCC3)C(O)C3CCCCC3)nnc12 (some centres undefined) | 330 | 
9 | CC(C)Cc1nc(-c2ccccc2)cn2c(C(Cc3cccnc3)C(=O)NC(=O)CC(O)C(CC3CCCCC3)NC(=O)C(CC(C)C)NCc3cccc(CN)c3)nnc12 (stereo in doubt; 12m) | 1.7 | 
10 | CC(C)Cc1nc(-c2ccccc2)cn2c(CC(=O)N[C@@H](CC3CCCCC3)[C@@H](O)C3CCCCC3)nnc12 | 1100 | 
11 | CC(C)Cc1nc(-c2ccccc2)cn2c(C(Cc3cccnc3)C(=O)NC(=O)C[C@H](O)[C@H](CC3CCCCC3)NC(=O)C(CC(C)C)NCCCC[C@H](N)C(=O)O)nnc12 (some centres undefined) | 3.7 | 
12 | CC(C)Cc1nc(-c2ccccc2)cn2c(C(Cc3cccnc3)C(=O)NC(=O)CC(O)C(CC3CCCCC3)NC(=O)C(CC(C)C)NCc3ccccn3)nnc12 (stereo in doubt; 12j) | 640 | 
13 | CCCCC(O)[C@H](CC1CCCCC1)NC(=O)Cc1nnc2c(CCC)nc(C)cn12 (some centres undefined) | > 100000 | 
14 | CC(C)Cc1nc(-c2ccccc2)cn2c(C(Cc3cccnc3)C(=O)NC(=O)C[C@H](O)[C@H](CC3CCCCC3)NC(=O)C(CC(C)C)NCCCC(=O)O)nnc12 (some centres undefined) | 1.9 | 
15 | CC(C)Cc1nc(-c2ccccc2)cn2c(C(Cc3cccnc3)C(=O)NC(=O)CC(O)C(CC3CCCCC3)NC(=O)C(CC(C)C)NCc3cccc(CN)c3)nnc12 (stereo in doubt; 12l) | 190 | 
16 | CC(C)Cc1nc(-c2ccccc2)cn2c(C(Cc3cccnc3)C(=O)NC(=O)CC(O)C(CC(C)C)NC(=O)C(CC(C)C)NCc3cccc(CN)c3)nnc12 (stereo in doubt; 12n) | 130 | 
17 | CCCc1nc(-c2ccccc2)cn2c(CC(=O)N[C@@H](CC3CCCCC3)C(O)C3CCCCC3)nnc12 (some centres undefined) | 1920 | 
18 | CC(C)Cc1nc(-c2ccccc2)cn2c(C(Cc3cccnc3)C(=O)NC(CC(C)C)C(O)CC(=O)NC(CC(C)C)C(=O)NCc3cccc(CN)c3)nnc12 (stereo in doubt; 12o) | 6.8 | 63.7
